Legend:
[1] = Lipophilicity log D at pH 7.4; format: physicochemical; details: buffer
[2] = Stability in ethanol after 30 mins by HPLC; format: physicochemical; details: read-out: Stability
Procedure, shortened: (§1)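 50 kBq radiotracer was added to 1 mL of PBS (0.1 M, pH 7.4), ethanol, culture medium (RPMI + 10% FKS + 1% pen/strep) or fresh rat plasma and held at 37 °C for 30 min or 24 h. Samples were analysed by radio-HPLC on a C18 column with a Soerensen buffer (0.01 M, pH 7.4)/methanol gradient; intact tracer is reported as percent.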

[3] = Stability in ethanol after 24 hrs by HPLC; format: physicochemical; details: read-out: Stability; procedure, shortened: as §1
[4] = Stability in PBS buffer at pH7.4 after 30 mins by HPLC; format: physicochemical; details: pH 7.4, read-out: Stability; procedure, shortened: as §1
[5] = Stability in PBS buffer at pH7.4 after 24 hrs by HPLC; format: physicochemical; details: pH 7.4, read-out: Stability; procedure, shortened: as §1
[6] = Stability in cell culture medium after 24 hrs by HPLC; format: physicochemical; details: read-out: Stability; procedure, shortened: as §1
[7] = Stability in Wistar rat plasma after 30 mins; format: ADME, cell-free; details: read-out: Stability; procedure, shortened: as §1
[8] = Stability in Wistar rat plasma after 24 hrs; format: ADME, cell-free; details: read-out: Stability; procedure, shortened: as §1
FaDu = test: Cellular uptake in human FADU cells measured per mg of protein at 25 kBq after 1 hr; format: ADME, cell-based
Procedure, shortened: (§2)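 HT-29 cells in McCoy's 5A and FaDu cells in RPMI 1640, both with 10% FBS, were seeded at 5 × 10⁴ cells/well and left overnight. About 25 kBq radiotracer in 0.25 mL medium was added at 37 °C. Cells were washed three times with ice-cold PBS, lysed in 0.1 M NaOH/1% SDS and gamma-counted. Protein was measured by BCA; results are %ID/mg protein.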

Lung = test: Biodistribution in Wistar rat lung at 0.2 to 0.3 MBq, iv after 5 mins; format: ADME, organism-based; details: in vivo
Procedure, shortened: (§3)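 Normal male Wistar rats (180 ± 20 g) given a single iv tail-vein injection of 0.2–0.3 MBq radiotracer in solution containing 1% HSA. Under ether anaesthesia at 5 min p.i., blood was taken by heart puncture and the animals euthanized. Organs were removed, weighed and counted in a calibrated well counter. Results are SUV = (organ activity/organ weight)/(given activity/body weight); mean ± SD, n = 8.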

Kidney = test: Biodistribution in Wistar rat kidney at 0.2 to 0.3 MBq, iv after 5 mins; format: ADME, organism-based; details: in vivo; procedure, shortened: as §3
Liver = test: Biodistribution in Wistar rat liver at 0.2 to 0.3 MBq, iv after 5 mins; format: ADME, organism-based; details: in vivo; procedure, shortened: as §3
[9] = molecular target: Cyclin-dependent kinase 4 (Homo sapiens, UniProt P11802); test: Inhibition of CDK4
Cyclin-dependent kinase 4, sequence (P11802 whole entry): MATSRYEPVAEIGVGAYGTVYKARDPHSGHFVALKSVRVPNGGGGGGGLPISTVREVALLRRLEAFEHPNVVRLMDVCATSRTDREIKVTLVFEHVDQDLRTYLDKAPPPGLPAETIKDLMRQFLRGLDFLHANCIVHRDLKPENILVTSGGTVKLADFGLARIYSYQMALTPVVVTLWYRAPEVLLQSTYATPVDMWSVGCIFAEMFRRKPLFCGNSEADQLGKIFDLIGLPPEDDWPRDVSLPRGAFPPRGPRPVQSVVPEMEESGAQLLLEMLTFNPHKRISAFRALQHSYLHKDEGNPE

[10] = molecular target: Cyclin-dependent kinase 1 (Homo sapiens, UniProt P06493); test: Inhibition of CDK1
Cyclin-dependent kinase 1, sequence (P06493 whole entry): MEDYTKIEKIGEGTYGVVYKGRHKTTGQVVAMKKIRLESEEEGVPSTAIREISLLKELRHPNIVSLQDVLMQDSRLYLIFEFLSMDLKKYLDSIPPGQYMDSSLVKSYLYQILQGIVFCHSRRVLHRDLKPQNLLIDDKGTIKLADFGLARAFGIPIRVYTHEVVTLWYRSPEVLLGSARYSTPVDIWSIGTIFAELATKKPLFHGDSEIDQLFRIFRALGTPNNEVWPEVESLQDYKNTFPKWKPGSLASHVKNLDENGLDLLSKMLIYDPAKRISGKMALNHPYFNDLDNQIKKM

[11] = molecular target: Cyclin-dependent kinase 2 (Homo sapiens, UniProt P24941); test: Inhibition of CDK2
HT-29 = test: Cellular uptake in human HT-29 cells measured per mg of protein at 25 kBq after 1 hr; format: ADME, cell-based; details: ht-29, 1 h; procedure, shortened: as §2

SMILES	logD [1]	remaining at 0.5 h [2]	remaining at 24 h [3]	remaining at 0.5 h [4]	remaining at 24 h [5]	remaining at 24 h [6]	remaining at 0.5 h [7]	remaining at 24 h [8]	Drug uptake (FaDu)	SUV (Lung)	SUV (Kidney)	SUV (Liver)	IC50 [9]	IC50 [10]	IC50 [11]	Drug uptake (HT-29)
Cc1c([124I])c(=O)n(C2CCCC2)c2nc(Nc3ccc(N4CCNCC4)cn3)ncc12	1.99	98%	97%	97%	95%	97%	94%	94%	900 %Idose	8.43	> 3.2	> 3.2				
Cc1c(I)c(=O)n(C2CCCC2)c2nc(Nc3ccc(N4CCNCC4)cc3)ncc12													< 20 nM	> 360 nM	> 360 nM	
O=c1ccc2cnc(Nc3ccc(N4CCC(CCCO)CC4)cc3)nc2n1C1CC2CCC1C2 (stereo not drawn)													< 20 nM			
Cc1c([124I])c(=O)n(C2CCCC2)c2nc(Nc3ccc(N4CCNCC4)cc3)ncc12	2.77	93%	94%	92%	86%	96%	93%	94%		8.67	> 3.2	> 3.2				750 %Idose

From ChEMBL document CHEMBL1154741, “Radiosynthesis and radiopharmacological evaluation of cyclin-dependent kinase 4 (Cdk4) inhibitors” (Eur J Med Chem, 2010)
